Screens: PubChem BioAssay, several laboratories
Cl transport mod: modulators of human KCC2 chloride dependent transport; Q9H2X9; KCC2 cells, thallium flux FluoZin-2 fluorescence; B-score of Tl+ flux slope (higher = more flux/activation; lower = inhibition) at 10 µM; actives 2.2% (n = 190,000); AID 1456;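 active = thallium flux slope and its plate-corrected score both differing from the plate sample mean at a set confidence after two filtering rounds, in either direction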;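 also: slope of fluorescence scaled to starting intensity during 10 to 20 s after thallium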
PKD1 kinase inh: inhibitors of human PKD1 kinase; Q15139; PKD1 kinase fluorescence polarization assay; actives 0.056% (n = 200,000); inhibition, % (concentration not given with the values); in the data active = inhibition above about 50%
ROMK primary: modulates human ROMK potassium channel activity; P48048; B-score at 10 µM; actives 2% (n = 130,000); Tet-inducible ROMK, thallium flux fluorescence; actives lie on both sides; AID 1918;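 active = signal ratio slope over the read window, or its plate-corrected B-score, at least 3 SD from the plate mean, either direction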;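 also: B-score of the F/F0 ratio slope over 7 to 12 s after thallium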
Target sequence (P48048 whole entry, looked up): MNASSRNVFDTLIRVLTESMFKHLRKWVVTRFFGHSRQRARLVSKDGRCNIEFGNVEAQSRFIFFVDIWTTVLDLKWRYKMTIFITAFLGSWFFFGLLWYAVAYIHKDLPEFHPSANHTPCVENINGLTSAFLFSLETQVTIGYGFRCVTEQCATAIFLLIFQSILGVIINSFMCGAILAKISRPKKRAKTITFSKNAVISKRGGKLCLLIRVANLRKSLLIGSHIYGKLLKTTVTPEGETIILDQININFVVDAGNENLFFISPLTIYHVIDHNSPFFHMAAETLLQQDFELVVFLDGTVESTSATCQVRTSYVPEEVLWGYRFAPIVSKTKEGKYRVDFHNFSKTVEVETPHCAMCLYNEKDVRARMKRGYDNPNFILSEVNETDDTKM
DTT redox prof: compounds producing H2O2 with reducing agent – biochemical, NIH compound library profiling, artefact control for MLSCN library redox annotation, primary screen. DTT-dependent redox cycling H2O2, phenol red/HRP absorbance; 100% = 100 µM peroxide control, 0% = buffer. actives 0.03% (n = 200,000). activation, % at 10 µM;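 active = activation of at least 50% relative to the plate's high and low controls in the primary single-dose screen; inactive = activation below 50%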;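 also: compound incubated with DTT at 0.8 mM final as the reducing agent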
Mdm2 ligase inh: Mdm2 E3 ligase (human) inhibition. signal enhancement, % at 5 µM. cell-based MDM2 ubiquitination luciferase reporter, 2 h; 0 = plate control, 100 = twice control, blank-subtracted. Q00987. AID 1230. actives 0.11% (n = 210,000);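 active = signal enhancement of 30% or more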;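 also: luminescence tracks abundance of the self-degrading MDM2-luciferase fusion protein; higher signal means inhibition of MDM2 E3 ligase activity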
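system = mammalian cells stably expressing self-ubiquitinating, self-degrading MDM2 E3–luciferase fusion | quantity = 2000 cells per well seeded | incubation = 4 h cell settling then 2 h compound exposure, 37 °C | signal = SteadyLite luminescence, 15 min reagent step | benchmarks = plate control and blank wells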
p97 ATPase inh: blocks human p97 ATPase activity | P55072 | recombinant p97 ATPase, Kinase-Glo ATP luminescence, 3 h | inhibition, % at 8 µM | actives 0.42% (n = 220,000) | AID 1481; in the data active = inhibition above about 15%;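 also: 0% = DMSO vehicle and 100% = wells lacking enzyme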
KCC2 secondary: confirmation of human KCC2 transport modulators; shares compounds with Cl transport mod; HEK293-KCC2, thallium flux, FluoZin2 fluorescence; stronger effect = higher value; normalised thallium flux (F/F0 slope) at 10 µM; actives 15% (n = 3,700);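 active = thallium flux slope above the same plate's solvent-only control mean plus 3 SD; inconclusive = the two replicate wells disagree; inactive = no significant difference from solvent-only control wells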
KCC2 bumet counter: thallium flux persisting under bumetanide in KCC2 cells, counter-screen secondary assay; shares compounds with Cl transport mod; HEK293-KCC2 + bumetanide/ouabain, thallium flux FluoZin2; stronger effect = higher value; normalized thallium flux at 10 µM; actives 49% (n = 3,700); AID 1714;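 active = thallium entry rate above the same plate's blocked-transporter control wells by more than 3 SD; inconclusive = the two repeat wells disagree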;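 also: raw slope of fluorescence over initial fluorescence between 10 and 20 s after thallium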
KCC2 sec2: KCC2 (human) modulation, second secondary assay; HEK293-KCC2, thallium flux FluoZin2 fluorescence; actives lie on both sides; F/F0 rise rate, 10–20 s post-thallium; normalized thallium flux at 10 µM; AID 1715; shares compounds with Cl transport mod; actives 23% (n = 3,700);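 active = thallium flux slope more than 3 SD above or below the plate's solvent-only control mean, mostly below; inconclusive = the two repeat wells disagreed; inactive = no significant shift from solvent-only controls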;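 also: raw slope with 0.1% DMSO as baseline and bumetanide as block control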
HEK293 Tl flux: acts in parental HEK cells, KCC2 counter-screen; shares compounds with Cl transport mod; HEK293 parental cells, thallium flux FluoZin2, ouabain; baseline-ratio fluorescence slope, 10–20 s after thallium; thallium flux rate (normalised fluorescence) at 10 µM; actives 46% (n = 3,700); AID 1716;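 active = thallium flux rate significantly above the same plate's solvent-only control wells, beyond their mean plus 3 SD; inconclusive = the two replicate wells gave conflicting results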
KCC2 ouabain: KCC2 (human) modulation, ouabain retest; shares compounds with Cl transport mod; HEK293-KCC2, thallium flux FluoZin2 fluorescence; bidirectional: low = inhibitor, high = activator; raw Tl+ flux slope (below DMSO = inhibition, above = activation) at 10 µM; actives 48% (n = 3,700); AID 1717;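 active = thallium flux slope beyond 3 SD from same-plate DMSO control mean in most replicates, usually higher, sometimes lower; inconclusive = repeat tests gave conflicting results; inactive = no significant difference from controls in most replicates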;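 also: slope of initial-normalized fluorescence between seconds 10 and 20 after thallium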
HEK counter2: parental HEK flux effect, counter-screen 2. shares compounds with Cl transport mod. HEK293 parental, thallium flux FluoZin-2 fluorescence slope. thallium flux slope at 10 µM. actives 33% (n = 3,700);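 active = thallium flux slope above the same plate's solvent-control mean plus 3 SD in both duplicate wells; inconclusive = duplicate wells that disagreed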;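 also: run without ouabain in cells lacking the KCC2 cotransporter; slope of fluorescence scaled to its starting value between 10 and 20 s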
Numbers without * were called inactive. This is a sample that favours compounds with a hit; in the whole collection about 3.4% have one here.

How did Cc1cccc(C(=O)NC(=S)NNC(=O)Cc2ccccc2)c1 do in these assays?
Cl transport mod: 14*; PKD1 kinase inh: -6; ROMK primary: -0.012; DTT redox prof: 0; Mdm2 ligase inh: 2; p97 ATPase inh: 3; KCC2 secondary: 0.019*; KCC2 bumet counter: 0.048*; KCC2 sec2: 0.037; HEK293 Tl flux: 0.025*; KCC2 ouabain: 0.041*; HEK counter2: 0.015*

Results for Cc1cc(C)n(C(=O)/C(C#N)=N/Nc2cc(Cl)cc(Cl)c2)n1 ?
Cl transport mod: -7.7*; PKD1 kinase inh: -6; ROMK primary: -1.5; DTT redox prof: -1; Mdm2 ligase inh: -37; p97 ATPase inh: -2; KCC2 secondary: inconclusive; KCC2 bumet counter: inconclusive; KCC2 sec2: 0.033; HEK293 Tl flux: 0.0037; KCC2 ouabain: 0.014*; HEK counter2: 0.011

Results for Cc1cccc(C(=O)N/N=C/c2cc(Br)c(Br)o2)c1 ?
Cl transport mod: 0.061; PKD1 kinase inh: -1; ROMK primary: 0.4; DTT redox prof: 0; Mdm2 ligase inh: -15; p97 ATPase inh: 2; KCC2 secondary: 0.009; KCC2 bumet counter: 0.017*; KCC2 sec2: 0.033; HEK293 Tl flux: 0.0091*; KCC2 ouabain: inconclusive; HEK counter2: 0.0094

Results for CCOC(=O)c1ccccc1NC(=S)N1CCC(C)CC1 ?
Cl transport mod: 1.1; PKD1 kinase inh: -6; ROMK primary: 0.17; DTT redox prof: 1; Mdm2 ligase inh: -9; p97 ATPase inh: -3

How did CC(C)OCCCNC(=O)c1ccc(Br)cc1 do in these assays?
Cl transport mod: 0.64; PKD1 kinase inh: -1; DTT redox prof: 2; Mdm2 ligase inh: 4; p97 ATPase inh: 1

How did CC(Sc1nc(-c2ccccc2)cc(C(F)(F)F)n1)C(=O)Nc1sc2c(c1C#N)CCC2 (stereo not given) do in these assays?
Cl transport mod: 0.003; PKD1 kinase inh: -5; ROMK primary: 0.77; DTT redox prof: -1; Mdm2 ligase inh: -9; p97 ATPase inh: 2

How did CCCn1c(SCN2C(=O)c3ccccc3C2=O)nc2cc(Cl)ccc2c1=O do in these assays?
Cl transport mod: 106*; PKD1 kinase inh: -2; ROMK primary: 1.4; DTT redox prof: 1; Mdm2 ligase inh: -7; p97 ATPase inh: 7; KCC2 secondary: 0.038*; KCC2 bumet counter: 0.17*; KCC2 sec2: 0.053*; HEK293 Tl flux: 0.092*; KCC2 ouabain: 0.084*; HEK counter2: 0.046*

How did Cc1nc(SCc2ccccc2)c([N+](=O)[O-])[nH]1 do in these assays?
Cl transport mod: -5.2*; PKD1 kinase inh: -4; Mdm2 ligase inh: 2; p97 ATPase inh: 2; KCC2 secondary: 0.009; KCC2 bumet counter: 0.0061; KCC2 sec2: 0.027*; HEK293 Tl flux: 0.0039; KCC2 ouabain: 0.014*; HEK counter2: 0.011

What do the screens show for `Cc1ccc(NC(=O)/C(=C\C=C\c2ccccc2)NC(=O)c2ccccc2)cc1`?
Cl transport mod: -4*; PKD1 kinase inh: 3; DTT redox prof: -9; Mdm2 ligase inh: 9; p97 ATPase inh: -2; KCC2 secondary: inconclusive; KCC2 bumet counter: 0.0056; KCC2 sec2: 0.03; HEK293 Tl flux: 0.0064; KCC2 ouabain: 0.013*; HEK counter2: 0.01

Results for O=C(CSc1nc2ccccc2[nH]1)Nc1ccc2c(c1)OCCO2 ?
PKD1 kinase inh: -15; ROMK primary: -1.6; DTT redox prof: -4; Mdm2 ligase inh: -4; p97 ATPase inh: -1

What do the screens show for `O=C(NNC(=S)Nc1cccc(Cl)c1)c1ccccc1OC(F)F`?
Cl transport mod: 6.4*; PKD1 kinase inh: -10; DTT redox prof: 0; Mdm2 ligase inh: -4; p97 ATPase inh: -3; KCC2 secondary: 0.01; KCC2 bumet counter: 0.033*; KCC2 sec2: 0.034; HEK293 Tl flux: 0.017*; KCC2 ouabain: 0.036*; HEK counter2: 0.012*

How did CCOc1ccc(C(=O)NCCO)cc1 do in these assays?
Cl transport mod: 0.45; PKD1 kinase inh: 1; ROMK primary: 1.3; DTT redox prof: 0; Mdm2 ligase inh: 9; p97 ATPase inh: 3

Results for Cc1cccc(NC(=S)N=Nc2c(O)[nH]c3ccccc23)c1 ?
Cl transport mod: 17*; PKD1 kinase inh: -5; ROMK primary: -0.23; DTT redox prof: 0; Mdm2 ligase inh: 2; p97 ATPase inh: 2; KCC2 secondary: inconclusive; KCC2 bumet counter: 0.032*; KCC2 sec2: 0.028; HEK293 Tl flux: 0.015*; KCC2 ouabain: 0.046*; HEK counter2: inconclusive

What do the screens show for `O=C(Oc1cc(=O)n2ccccc2n1)c1ccccc1`?
Cl transport mod: -4.3*; PKD1 kinase inh: -8; ROMK primary: -2.1; DTT redox prof: 0; Mdm2 ligase inh: -19; p97 ATPase inh: 4; KCC2 secondary: 0.012*; KCC2 bumet counter: 0.0074; KCC2 sec2: 0.028; HEK293 Tl flux: 0.0056*; KCC2 ouabain: 0.021; HEK counter2: 0.0095

Results for CC(NCCC1(Cc2ccccc2Cl)CCOC(C)(C)C1)c1cccs1 (stereo not given) ?
Cl transport mod: -0.87; ROMK primary: -2.4; Mdm2 ligase inh: -25; p97 ATPase inh: -15
